Experimental findings from ChEMBL document CHEMBL2417361, “Investigation of acyclic uridine amide and 5'-amido nucleoside analogues as potential inhibitors of the Plasmodium falciparum dUTPase” (Bioorg Med Chem, 2013) are described below.

In series [1] the target is T1, Deoxyuridine 5'-triphosphate nucleotidohydrolase, mitochondrial (Homo sapiens, UniProt P33316).
T1 sequence (P33316 whole entry): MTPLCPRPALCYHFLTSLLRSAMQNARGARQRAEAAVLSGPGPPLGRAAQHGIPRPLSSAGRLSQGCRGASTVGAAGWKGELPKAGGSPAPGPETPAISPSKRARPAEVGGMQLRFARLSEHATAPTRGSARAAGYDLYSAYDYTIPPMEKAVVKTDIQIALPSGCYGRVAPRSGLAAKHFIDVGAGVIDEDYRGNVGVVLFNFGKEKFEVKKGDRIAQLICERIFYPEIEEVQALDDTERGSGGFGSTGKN
The series is described as follows: Inhibition of recombinant human dUTPase expressed in Escherichia coli BL21 (DE3) using dUTP as substrate by spectrophotometric analysis. The essentials: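 Human enzyme expressed in IPTG-induced E. coli BL21(DE3) and purified like the parasite enzyme (phosphocellulose, then gel filtration, ≥96% pure). Hydrolysis after rapid mixing was read as proton release using a cresol red/bicine indicator pair (pH 8, 573 nm), with absorbance change kept within 0.1 units. Vmax and KMapp were fitted to the integrated Michaelis–Menten equation.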

Series [2] in a line: Selectivity index, ratio of EC50 for rat L6 cells to EC50 for Plasmodium falciparum K1. Type of series: toxicity, cell-based. As to conditions: read-out: Ratio EC50.
Series [3] is described as follows: Selectivity index, ratio of Ki for human dUTPase to Ki for recombinant Plasmodium falciparum dUTPase.
Series [4] is described as follows: Inhibition of recombinant Plasmodium falciparum dUTPase expressed in Escherichia coli BL21 (DE3) using dUTP as substrate by spectrophotometric analysis. The essentials:
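Recombinant enzyme from IPTG-induced E. coli BL21(DE3), purified by phosphocellulose and gel filtration to ≥96% purity, stored in 10 mM bicine/5 mM MgCl2 pH 8. Stopped-flow mixing of 30 nM PfdUTPase with 50 µM dUTP, 5 mM MgCl2, 1 mg/mL BSA and 100 mM KCl. Proton release tracked with cresol red/bicine (pH 8) at 573 nm. Vmax and KMapp fitted by integrated Michaelis–Menten equation.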

In the next series the test system is Plasmodium falciparum. The series is described as follows: Antiparasitic activity against chloroquine/pyrimethamine-resistant Plasmodium falciparum K1 infected in erythrocytes assessed as parasite growth inhibition after 48 hrs by [3H]-hypoxanthine incorporation assay. Format: functional, organism-based.
The subject of another series is L6. Kind of series: Cytotoxicity against rat L6 cells after 72 hrs by Alamar Blue assay. Format: cell-based. Particulars: L6, 72 h. The essentials:
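Rat skeletal myoblast L6 line, with podophyllotoxin as control. EC50 is the mean of two independent assays.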
On the technique in general: Resazurin is reduced to fluorescent resorufin, in cell work by metabolically active cells.

In general, Ki refers to the equilibrium dissociation constant of an inhibitor or competing ligand from its target. As for `O=C(NCCCn1ccc(=O)[nH]c1=O)C(c1ccccc1)(c1ccccc1)c1ccccc1`, in series [1], the Ki stood at 1000 µM.

Take `O=c1ccn(CCCCCCNC(c2ccccc2)(c2ccccc2)c2ccccc2)c(=O)[nH]1`: the selectivity ratio in series [2] is 36.

On to `O=C(CCCn1ccc(=O)[nH]c1=O)NC(c1ccccc1)c1ccccc1`, for which the Ki in series [1] turned out to be 1000 µM.

In the case of `O=C(NCCCO)C(c1ccccc1)(c1ccccc1)c1ccccc1`, the Ratio Ki in series [3] is 1.

`O=C(O)CCCn1ccc(=O)[nH]c1=O`: the Ratio Ki in series [3] was 400. Further, the Ki in series [1] is 1000 µM; in series [4], greater than 100 µM.

For the compound `O=c1ccn(CCCCCCOC(c2ccccc2)(c2ccccc2)c2ccccc2)c(=O)[nH]1`, the selectivity ratio in series [2] worked out at 19.

Turning to `O=c1ccn([C@H]2C[C@H](O)[C@@H](CNC(c3ccccc3)(c3ccccc3)c3ccccc3)O2)c(=O)[nH]1`, in series [4], the Ki is 0.2 µM.

Turning to `O=C(CCCn1ccc(=O)[nH]c1=O)NC(c1ccccc1)(c1ccccc1)c1ccccc1`, in series [1], the Ki was 1000 µM.

Usually EC50 stands for the midpoint of the concentration-response curve. For `O=c1ccn(CCCCNC(c2ccccc2)c2ccccc2)c(=O)[nH]1`, the results for the inhibitory constant (Ki) in series [1] and in series [4] were 63 µM and 5.7 µM, respectively. Moreover, the EC50 in the series with Plasmodium falciparum stood at 2.6 µM; with L6 it was 99 µM. In series [2], the selectivity ratio came out at 38.

In the case of `O=C(c1ccccc1)n1c(=O)ccn(CCCNC(=O)C(c2ccccc2)(c2ccccc2)c2ccccc2)c1=O`, the Ratio Ki in series [3] is 56. Moreover, the values for the Ki in series [1] and in series [4] were 1000 µM and greater than 100 µM, respectively.

With `O=C(NCCCO)C(c1ccccc1)c1ccccc1`, in series [3], the Ratio Ki is 13. Further, the Ki was 1000 µM in series [1] and greater than 100 µM in series [4].

On to `O=c1ccn(CCCCNC(c2ccccc2)(c2ccccc2)c2ccccc2)c(=O)[nH]1`, for which the selectivity ratio in series [2] came to 9.

For the compound `O=c1ccn(CCCCOC(c2ccccc2)c2ccccc2)c(=O)[nH]1`, the Ki was 49 µM in series [1] and 0.5 µM in series [4]. Moreover, the EC50 in the series with Plasmodium falciparum came out at 14 µM; in the series on L6, 104 µM. Besides, the selectivity ratio in series [2] was determined as 7.

Take `O=c1ccn(CCCNC(c2ccccc2)c2ccccc2)c(=O)[nH]1`: the Ki was 10 µM in series [1] and 5.7 µM in series [4]. The EC50 with Plasmodium falciparum stood at 5.5 µM; in the series with L6, 269 µM. The selectivity ratio in series [2] was determined as 49.

In the case of `O=c1ccn(CCCOC(c2ccccc2)(c2ccccc2)c2ccccc2)c(=O)[nH]1`, the selectivity ratio in series [2] was determined as 5.

With `O=c1ccn([C@H]2C[C@H](O)[C@@H](CNC(c3ccccc3)c3ccccc3)O2)c(=O)[nH]1`, the Ki was greater than 100 µM in series [1] and 0.2 µM in series [4]. The values for the EC50 with Plasmodium falciparum and with L6 were 12 µM and greater than 229 µM, respectively. The selectivity ratio in series [2] was greater than 20.
